Assay results reported in ChEMBL document CHEMBL3352437, “Novel 3,5-bis(arylidene)-4-oxo-1-piperidinyl dimers: structure-activity relationships and potent antileukemic and antilymphoma cytotoxicity” (Eur J Med Chem, 2014).

Test system: K562
Experiment: Antileukemic activity against human K562 cells assessed as inhibition of tumor growth after 24 hrs
Format: functional, cell-based
Settings: K562, 24 h

Structure (SMILES) | IC50 [µM]
O=C1/C(=C/c2ccc(Cl)cc2)CN(C(=O)C(=O)N2C/C(=C\c3ccc(Cl)cc3)C(=O)/C(=C/c3ccc(Cl)cc3)C2)C/C1=C\c1ccc(Cl)cc1 | 0.13

Test system: COLO 205
Experiment: Cytotoxicity against human COLO205 cells assessed as inhibition of tumor growth after 24 hrs
Format: functional, cell-based
Settings: COLO 205, 24 h

Structure (SMILES) | IC50 [µM]
O=C1/C(=C/c2ccc(Cl)cc2)CN(C(=O)C(=O)N2C/C(=C\c3ccc(Cl)cc3)C(=O)/C(=C/c3ccc(Cl)cc3)C2)C/C1=C\c1ccc(Cl)cc1 | 0.16

Test system: BJAB
Experiment: Cytotoxicity against human BJAB cells assessed as dead cells at 1 uM after 24 hrs
Format: functional
Settings: not given
Method in brief: (§1)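 Dienones added as DMSO solutions to cells in RPMI medium and incubated 24 h at 37°C. Cytotoxicity was scored as cell-membrane disruption by propidium iodide staining and expressed as percentage of dead cells, averaged over three independent experiments.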

Structure (SMILES) | Activity [%]
O=C1/C(=C/c2ccc(Cl)cc2)CN(C(=O)C(=O)N2C/C(=C\c3ccc(Cl)cc3)C(=O)/C(=C/c3ccc(Cl)cc3)C2)C/C1=C\c1ccc(Cl)cc1 | 43.1

Test system: not listed separately
Experiment: Cytotoxicity against human 22Rvl cells assessed as dead cells at 1 uM after 24 hrs
Format: functional
Settings: not given
Method in brief: as §1

Structure (SMILES) | Activity [%]
O=C1/C(=C/c2ccc(Cl)cc2)CN(C(=O)C(=O)N2C/C(=C\c3ccc(Cl)cc3)C(=O)/C(=C/c3ccc(Cl)cc3)C2)C/C1=C\c1ccc(Cl)cc1 | 13.6

Test system: Raji
Experiment: Cytotoxicity against human Raji cells assessed as dead cells at 1 uM after 24 hrs
Format: functional
Settings: not given
Method in brief: as §1

Structure (SMILES) | Activity [%]
O=C1/C(=C/c2ccc(Cl)cc2)CN(C(=O)C(=O)N2C/C(=C\c3ccc(Cl)cc3)C(=O)/C(=C/c3ccc(Cl)cc3)C2)C/C1=C\c1ccc(Cl)cc1 | 35.7

Test system: not listed separately
Experiment: Cytotoxicity against human MOLT3 cells assessed as dead cells at 1 uM after 24 hrs
Format: functional, MOLT-3
Settings: not given
Method in brief: as §1

Structure (SMILES) | Activity [%]
O=C1/C(=C/c2ccc(Cl)cc2)CN(C(=O)C(=O)N2C/C(=C\c3ccc(Cl)cc3)C(=O)/C(=C/c3ccc(Cl)cc3)C2)C/C1=C\c1ccc(Cl)cc1 | 0.4

Test system: CCRF-CEM
Experiment: Antiproliferative activity against human CEM cells after 72 hrs by coulter counting analysis
Format: functional, cell-based
Settings: not given
Method in brief: (§2)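 Cells exposed to a range of concentrations in RPMI 1640 at 37°C for 72 h. Surviving cells counted by Coulter counter. IC50 taken from concentration-response curves, mean ± SD of at least three independent experiments.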

Structure (SMILES) | IC50 [µM]
O=C1/C(=C/c2ccc(Cl)cc2)CN(C(=O)C(=O)N2C/C(=C\c3ccc(Cl)cc3)C(=O)/C(=C/c3ccc(Cl)cc3)C2)C/C1=C\c1ccc(Cl)cc1 | 0.793

Test system: HeLa
Experiment: Antiproliferative activity against human HeLa cells after 72 hrs by coulter counting analysis
Format: functional, cell-based
Settings: not given
Method in brief: as §2

Structure (SMILES) | IC50 [µM]
O=C1/C(=C/c2ccc(Cl)cc2)CN(C(=O)C(=O)N2C/C(=C\c3ccc(Cl)cc3)C(=O)/C(=C/c3ccc(Cl)cc3)C2)C/C1=C\c1ccc(Cl)cc1 | 0.649

Test system: SW-620
Experiment: Cytotoxicity against human SW620 cells assessed as inhibition of tumor growth after 24 hrs
Format: functional, cell-based
Settings: SW-620, 24 h

Structure (SMILES) | IC50 [µM]
O=C1/C(=C/c2ccc(Cl)cc2)CN(C(=O)C(=O)N2C/C(=C\c3ccc(Cl)cc3)C(=O)/C(=C/c3ccc(Cl)cc3)C2)C/C1=C\c1ccc(Cl)cc1 | 0.18

Test system: HL-60(TB)
Experiment: Antileukemic activity against human HL-60(TB) cells assessed as inhibition of tumor growth after 24 hrs
Format: functional, cell-based
Settings: HL-60, 24 h

Structure (SMILES) | IC50 [µM]
O=C1/C(=C/c2ccc(Cl)cc2)CN(C(=O)C(=O)N2C/C(=C\c3ccc(Cl)cc3)C(=O)/C(=C/c3ccc(Cl)cc3)C2)C/C1=C\c1ccc(Cl)cc1 | 0.19

Test system: HS27
Experiment: Cytotoxicity against human HS27 cells assessed as dead cells at 1 uM after 24 hrs
Format: cell-based
Settings: hs27, 24 h
Method in brief: (§3)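 Compounds added from DMSO solutions to cells in medium (RPMI; DMEM for Hs-27 fibroblasts) and incubated 24 h at 37°C. Membrane disruption scored by propidium iodide uptake. Result is percentage of dead cells, average of three independent experiments.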

Structure (SMILES) | Activity [%]
O=C1/C(=C/c2ccc(Cl)cc2)CN(C(=O)C(=O)N2C/C(=C\c3ccc(Cl)cc3)C(=O)/C(=C/c3ccc(Cl)cc3)C2)C/C1=C\c1ccc(Cl)cc1 | 0

Test system: not listed separately
Experiment: Cytotoxicity against human MDA231 cells assessed as dead cells at 1 uM after 24 hrs
Format: functional, MDA-MB-231
Settings: not given
Method in brief: as §1

Structure (SMILES) | Activity [%]
O=C1/C(=C/c2ccc(Cl)cc2)CN(C(=O)C(=O)N2C/C(=C\c3ccc(Cl)cc3)C(=O)/C(=C/c3ccc(Cl)cc3)C2)C/C1=C\c1ccc(Cl)cc1 | 10

Test system: LAPC4
Experiment: Cytotoxicity against human LAPC4 cells assessed as dead cells at 1 uM after 24 hrs
Format: functional
Settings: not given
Method in brief: as §1

Structure (SMILES) | Activity [%]
O=C1/C(=C/c2ccc(Cl)cc2)CN(C(=O)C(=O)N2C/C(=C\c3ccc(Cl)cc3)C(=O)/C(=C/c3ccc(Cl)cc3)C2)C/C1=C\c1ccc(Cl)cc1 | 27

Test system: L1210
Experiment: Antiproliferative activity against mouse L1210 cells after 72 hrs by coulter counting analysis
Format: functional, cell-based
Settings: L1210, 72 h

Structure (SMILES) | IC50 [µM]
O=C1/C(=C/c2ccc(Cl)cc2)CN(C(=O)C(=O)N2C/C(=C\c3ccc(Cl)cc3)C(=O)/C(=C/c3ccc(Cl)cc3)C2)C/C1=C\c1ccc(Cl)cc1 | 0.547

Test system: Jurkat
Experiment: Cytotoxicity against human Jurkat cells assessed as dead cells at 1 uM after 24 hrs
Format: functional
Settings: not given
Method in brief: as §1

Structure (SMILES) | Activity [%]
O=C1/C(=C/c2ccc(Cl)cc2)CN(C(=O)C(=O)N2C/C(=C\c3ccc(Cl)cc3)C(=O)/C(=C/c3ccc(Cl)cc3)C2)C/C1=C\c1ccc(Cl)cc1 | 78.5

Test system: Ramos
Experiment: Cytotoxicity against human Ramos cells assessed as dead cells at 1 uM after 24 hrs
Format: functional
Settings: not given
Method in brief: as §1

Structure (SMILES) | Activity [%]
O=C1/C(=C/c2ccc(Cl)cc2)CN(C(=O)C(=O)N2C/C(=C\c3ccc(Cl)cc3)C(=O)/C(=C/c3ccc(Cl)cc3)C2)C/C1=C\c1ccc(Cl)cc1 | 82.9

Test system: not listed separately
Experiment: Antileukemic activity against human RPMI8226 cells assessed as inhibition of tumor growth after 24 hrs
Format: functional, cell-based
Settings: rpmi-8226

Structure (SMILES) | IC50 [µM]
O=C1/C(=C/c2ccc(Cl)cc2)CN(C(=O)C(=O)N2C/C(=C\c3ccc(Cl)cc3)C(=O)/C(=C/c3ccc(Cl)cc3)C2)C/C1=C\c1ccc(Cl)cc1 | 0.05

Test system: MCF7
Experiment: Cytotoxicity against human MCF7 cells assessed as dead cells at 1 uM after 24 hrs
Format: functional
Settings: not given
Method in brief: as §1

Structure (SMILES) | Activity [%]
O=C1/C(=C/c2ccc(Cl)cc2)CN(C(=O)C(=O)N2C/C(=C\c3ccc(Cl)cc3)C(=O)/C(=C/c3ccc(Cl)cc3)C2)C/C1=C\c1ccc(Cl)cc1 | 17.8

Test system: not listed separately
Experiment: Cytotoxicity against human NCI60 cells assessed as inhibition of tumor growth after 24 hrs
Format: functional, cell-based
Settings: NCI60, 24 h

Structure (SMILES) | IC50 [µM]
O=C1/C(=C/c2ccc(Cl)cc2)CN(C(=O)C(=O)N2C/C(=C\c3ccc(Cl)cc3)C(=O)/C(=C/c3ccc(Cl)cc3)C2)C/C1=C\c1ccc(Cl)cc1 | 0.22

Test system: YT
Experiment: Cytotoxicity against human YT cells assessed as dead cells at 1 uM after 24 hrs
Format: functional
Settings: not given
Method in brief: as §1

Structure (SMILES) | Activity [%]
O=C1/C(=C/c2ccc(Cl)cc2)CN(C(=O)C(=O)N2C/C(=C\c3ccc(Cl)cc3)C(=O)/C(=C/c3ccc(Cl)cc3)C2)C/C1=C\c1ccc(Cl)cc1 | 21.5

Test system: DU-145
Experiment: Cytotoxicity against human DU145 cells assessed as dead cells at 1 uM after 24 hrs
Format: functional
Settings: not given
Method in brief: as §1

Structure (SMILES) | Activity [%]
O=C1/C(=C/c2ccc(Cl)cc2)CN(C(=O)C(=O)N2C/C(=C\c3ccc(Cl)cc3)C(=O)/C(=C/c3ccc(Cl)cc3)C2)C/C1=C\c1ccc(Cl)cc1 | 33.1

Test system: EL4
Experiment: Cytotoxicity against mouse EL4 cells assessed as dead cells at 1 uM after 24 hrs
Format: functional
Settings: not given
Method in brief: as §1

Structure (SMILES) | Activity [%]
O=C1/C(=C/c2ccc(Cl)cc2)CN(C(=O)C(=O)N2C/C(=C\c3ccc(Cl)cc3)C(=O)/C(=C/c3ccc(Cl)cc3)C2)C/C1=C\c1ccc(Cl)cc1 | 52.5

Test system: KM12
Experiment: Cytotoxicity against human KM12 cells assessed as inhibition of tumor growth after 24 hrs
Format: functional, cell-based
Settings: KM12, 24 h

Structure (SMILES) | IC50 [µM]
O=C1/C(=C/c2ccc(Cl)cc2)CN(C(=O)C(=O)N2C/C(=C\c3ccc(Cl)cc3)C(=O)/C(=C/c3ccc(Cl)cc3)C2)C/C1=C\c1ccc(Cl)cc1 | 0.21

Test system: HCC 2998
Experiment: Cytotoxicity against human HCC2998 cells assessed as inhibition of tumor growth after 24 hrs
Format: functional, cell-based
Settings: HCC 2998, 24 h

Structure (SMILES) | IC50 [µM]
O=C1/C(=C/c2ccc(Cl)cc2)CN(C(=O)C(=O)N2C/C(=C\c3ccc(Cl)cc3)C(=O)/C(=C/c3ccc(Cl)cc3)C2)C/C1=C\c1ccc(Cl)cc1 | 0.31

Test system: HCC70
Experiment: Cytotoxicity against human HCC70 cells assessed as dead cells at 1 uM after 24 hrs
Format: functional
Settings: not given
Method in brief: as §1

Structure (SMILES) | Activity [%]
O=C1/C(=C/c2ccc(Cl)cc2)CN(C(=O)C(=O)N2C/C(=C\c3ccc(Cl)cc3)C(=O)/C(=C/c3ccc(Cl)cc3)C2)C/C1=C\c1ccc(Cl)cc1 | 8.4

Test system: not listed separately
Experiment: Antiproliferative activity against human Molt4/C8 cells after 72 hrs by coulter counting analysis
Format: functional, cell-based
Settings: MOLT-4, 72 h
Method in brief: as §2

Structure (SMILES) | IC50 [µM]
O=C1/C(=C/c2ccc(Cl)cc2)CN(C(=O)C(=O)N2C/C(=C\c3ccc(Cl)cc3)C(=O)/C(=C/c3ccc(Cl)cc3)C2)C/C1=C\c1ccc(Cl)cc1 | 0.294

Test system: CCRF-CEM
Experiment: Cytotoxicity against human CEM cells assessed as dead cells at 1 uM after 24 hrs
Format: functional
Settings: not given
Method in brief: as §1

Structure (SMILES) | Activity [%]
O=C1/C(=C/c2ccc(Cl)cc2)CN(C(=O)C(=O)N2C/C(=C\c3ccc(Cl)cc3)C(=O)/C(=C/c3ccc(Cl)cc3)C2)C/C1=C\c1ccc(Cl)cc1 | 59.9

Test system: not listed separately
Experiment: Cytotoxicity against human HuT-102 cells assessed as dead cells at 1 uM after 24 hrs
Format: functional
Settings: not given
Method in brief: as §1

Structure (SMILES) | Activity [%]
O=C1/C(=C/c2ccc(Cl)cc2)CN(C(=O)C(=O)N2C/C(=C\c3ccc(Cl)cc3)C(=O)/C(=C/c3ccc(Cl)cc3)C2)C/C1=C\c1ccc(Cl)cc1 | 31.4

Test system: not listed separately
Experiment: Cytotoxicity against human MCF10A cells assessed as dead cells at 1 uM after 24 hrs
Format: cell-based
Settings: mcf-10a
Method in brief: as §3

Structure (SMILES) | Activity [%]
O=C1/C(=C/c2ccc(Cl)cc2)CN(C(=O)C(=O)N2C/C(=C\c3ccc(Cl)cc3)C(=O)/C(=C/c3ccc(Cl)cc3)C2)C/C1=C\c1ccc(Cl)cc1 | 2.2

Test system: not listed separately
Experiment: Cytotoxicity against human NALM6 cells assessed as dead cells at 1 uM after 24 hrs
Format: functional, NALM-6
Settings: not given
Method in brief: as §1

Structure (SMILES) | Activity [%]
O=C1/C(=C/c2ccc(Cl)cc2)CN(C(=O)C(=O)N2C/C(=C\c3ccc(Cl)cc3)C(=O)/C(=C/c3ccc(Cl)cc3)C2)C/C1=C\c1ccc(Cl)cc1 | 59

Test system: not listed separately
Experiment: Cytotoxicity against human SupT1 cells assessed as dead cells at 1 uM after 24 hrs
Format: functional, SUP-T1
Settings: not given
Method in brief: as §1

Structure (SMILES) | Activity [%]
O=C1/C(=C/c2ccc(Cl)cc2)CN(C(=O)C(=O)N2C/C(=C\c3ccc(Cl)cc3)C(=O)/C(=C/c3ccc(Cl)cc3)C2)C/C1=C\c1ccc(Cl)cc1 | 18.1

Test system: not listed separately
Experiment: Cytotoxicity against human HCT15 cells assessed as inhibition of tumor growth after 24 hrs
Format: functional, cell-based
Settings: HCT-15, 24 h

Structure (SMILES) | IC50 [µM]
O=C1/C(=C/c2ccc(Cl)cc2)CN(C(=O)C(=O)N2C/C(=C\c3ccc(Cl)cc3)C(=O)/C(=C/c3ccc(Cl)cc3)C2)C/C1=C\c1ccc(Cl)cc1 | 0.14

Test system: SR
Experiment: Antileukemic activity against human SR cells assessed as inhibition of tumor growth after 24 hrs
Format: functional, cell-based
Settings: not given

Structure (SMILES) | IC50 [µM]
O=C1/C(=C/c2ccc(Cl)cc2)CN(C(=O)C(=O)N2C/C(=C\c3ccc(Cl)cc3)C(=O)/C(=C/c3ccc(Cl)cc3)C2)C/C1=C\c1ccc(Cl)cc1 | 0.02
